Measurements from ChEMBL document CHEMBL1126587, “Novel 6-alkoxypurine 2',3'-dideoxynucleosides as inhibitors of the cytopathic effect of the human immunodeficiency virus” (J Med Chem, 1993).

What was measured:
[1] = substrate: Nc1ncnc2c1ncn2[C@H]1CC[C@@H](CO)O1; experiment: Compound was tested for adenosine deaminase assay in calf intestine
Procedure, shortened: (§1)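 Calf intestinal adenosine deaminase, dialyzed against deionized water to remove ammonium sulfate. Dealkoxylation/deamination followed spectrophotometrically at 25 °C, pH 6.8 (adenosine: Δε −5.85 mM⁻¹cm⁻¹ at 270 nm). Km from initial velocity analysis. Relative velocity compares 100 μM dideoxynucleoside against 100 μM adenosine.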

[2] = substrate: COc1ncnc2c1ncn2C1CCC(CO)O1; experiment: (§2) Michaelis-Menten constant for adenosine deaminase assay in calf intestine; procedure, shortened: as §1
[3] = substrate: CCOc1ncnc2c1ncn2C1CCC(CO)O1; experiment: as §2; procedure, shortened: as §1

B1: Adenosine deaminase (Bos taurus), P56658 (protein)
chain: MAQTPAFNKPKVELHVHLDGAIKPETILYYGRKRGIALPADTPEELQNIIGMDKPLSLPEFLAKFDYYMPAIAGCREAVKRIAYEFVEMKAKDGVVYVEVRYSPHLLANSKVEPIPWNQAEGDLTPDEVVSLVNQGLQEGERDFGVKVRSILCCMRHQPSWSSEVVELCKKYREQTVVAIDLAGDETIEGSSLFPGHVKAYAEAVKSGVHRTVHAGEVGSANVVKEAVDTLKTERLGHGYHTLEDATLYNRLRQENMHFEVCPWSSYLTGAWKPDTEHPVVRFKNDQVNYSLNTDDPLIFKSTLDTDYQMTKNEMGFTEEEFKRLNINAAKSSFLPEDEKKELLDLLYKAYGMPSPASAEQCL
For B1, the Km [1] was 45 µM, the Km [2] was 150 µM and the Km [3] was 650 µM.
